From ChEMBL document CHEMBL1125931, “Fluorescent markers for hypoxic cells: a study of nitroaromatic compounds, with fluorescent heterocyclic side chains, that undergo bioreductive binding” (J Med Chem, 1991) come the findings set out here.

A short description of assay [1]: Binding of fluorescence moiety to oxic cells measured in flow cytometry assay at conc of 10e-4 M. It is filed as functional, Cricetulus griseus. Summed up:
(§1)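 V79 379A Chinese hamster cells (suspension culture, MEM with 7.5% fetal calf serum) incubated at 37 °C with 10^-4 M drug under aerobic or hypoxic gassing (air or N2, each + 5% CO2); DMSO final ≤1%. Flow cytometry after 6 h: excitation 365 nm, emission >390 or 410 nm; naphthalimides excited 458 nm, emission 510–560 nm. Mean fluorescence, arbitrary units, normalized for PMT gain and laser power.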
(A flow cytometer gives signals particle by particle.)

A short description of assay [2]: Binding of fluorescence moiety to hypoxic cells measured in flow cytometry assay at conc of 10e-4 M. It is filed as functional, Cricetulus griseus. Summed up: as §1
A short description of assay [3]: Cellular content after 4 hr incubation with compound under aerobic condition at 37 C. The note with it: Cricetulus griseus. It is filed as functional. The method, boiled down: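 Aerobic V79 Chinese hamster cells exposed to 10^-4 M extracellular drug for 4 h at 37 °C, then washed with PBS. Cell content measured by HPLC with an acetonitrile gradient, 50–75% over 10 min with 390 nm detection or 30–50% with 340 nm detection depending on compound. Reported as fmol per cell; about 0.1 fmol/cell corresponds to equilibration with the extracellular space.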

Each structure is given as a SMILES string. Some results are limits rather than exact numbers.

Consider `COc1ccc2cc(Cn3ccnc3[N+](=O)[O-])c(=O)oc2c1`, for which the “Fluorescence Intensity” value in assay [1] is given as 85; in assay [2], 203.

Take `O=C(CNCCCN(CCO)CCO)Nc1ccc2c3c(cccc13)C(=O)N(CCCn1ccnc1[N+](=O)[O-])C2=O`: in assay [3], the Uptake was under 0.005 fmol/cell. The “Fluorescence Intensity” value in assay [1] was 13; in assay [2], 24.

Consider `COc1cc2cc(Cn3ccnc3[N+](=O)[O-])c(=O)oc2cc1OC`, for which the “Fluorescence Intensity” value in assay [1] was determined as 238; in assay [2] it was 1149.

`Br.COc1ccc2c(CSCCN)cc(=O)oc2c1`: the results for the “Fluorescence Intensity” value in assay [1] and in assay [2] were 19 and 77, respectively.

For the compound `Nc1ccc2c3c(cccc13)C(=O)N(CCCCCCCCCn1ccnc1[N+](=O)[O-])C2=O`, the Uptake in assay [3] turned out to be 105 fmol/cell. Further, the entries for the “Fluorescence Intensity” value in assay [1] and in assay [2] were 78 and 263, respectively.

For `COc1cc2oc(=O)cc(Cn3ccnc3[N+](=O)[O-])c2cc1OC`, the “Fluorescence Intensity” value in assay [1] was found to be 64; in assay [2], 1461.

Turning to `COc1ccc2cc(C(=O)NCCN(CCO)CC(O)Cn3ccnc3[N+](=O)[O-])c(=O)oc2c1` (centres undefined), the figures for the “Fluorescence Intensity” value in assay [1] and in assay [2] were 24 and 412, respectively.

For the compound `Nc1ccc2c3c(cccc13)C(=O)N(CCCn1ccnc1[N+](=O)[O-])C2=O`, the Uptake in assay [3] came to 98 fmol/cell. The “Fluorescence Intensity” value in assay [1] was found to be 17; in assay [2], 335.

As for `Nc1ccc2c3c(cccc13)C(=O)N(CCCCCn1ccnc1[N+](=O)[O-])C2=O`, the Uptake in assay [3] was determined as 93 fmol/cell. Besides, the “Fluorescence Intensity” value in assay [1] stood at 42; in assay [2] it was 235.

In the case of `COc1ccc2c(Cn3ccnc3[N+](=O)[O-])cc(=O)oc2c1`, the “Fluorescence Intensity” value in assay [1] is 24; in assay [2], 361.

For the compound `CC(=O)Nc1ccc2c3c(cccc13)C(=O)N(CCCn1ccnc1[N+](=O)[O-])C2=O`, the Uptake in assay [3] came to 0.04 fmol/cell. Moreover, the “Fluorescence Intensity” value in assay [1] worked out at 12; in assay [2], 37.

In the case of `COc1cc2nc(N3CCN(CC(O)Cn4ccnc4[N+](=O)[O-])CC3)nc(N)c2cc1OC` (centres undefined), the “Fluorescence Intensity” value in assay [1] is on record as 39; in assay [2], 85.
